Experimental data from article PMC7318068 (ACS Central Science, 2020).

Columns and labels:
MDA-MB-468 cells [1] = experiment: Cell viability assay for combinatorial effect of AZ-82 and MK-FNE or MK-2206; type: cell-based; details: 72 hours
Akt1, Akt2, Akt3 = details: cited from earlier work
MDA-MB-468 cells [2] = experiment: Drug effect persistence assay; type: cell-based; details: EC60 concentration 48 h, then 24 h recovery
[3] = test system: T47D and T47D MK-2206-resistant cells; experiment: Cell viability of T47D; type: cell-based; details: 72 h
MDA-MB-468 xenografts = experiment: Drug efficacy test in MDA-MB-468 xenograft mouse model; type: in vivo, athymic nude mice; details: 200 mg/kg PO twice weekly
Method in brief: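 Polyclonal MDA-MB-468 cells were injected into both flanks of female nude mice. From day 7, test compound (200 mg/kg) or vehicle DMSO was given by oral gavage twice weekly, 5 mice per group. Tumor volume was normalized to time zero and plotted against time. Growth rate was the linear-regression slope; groups were compared by two-tailed unpaired t-test.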

Halo-Akt3(wt) = Halo-Akt3(wt) (Homo sapiens, UniProt Q9Y243); type: cell-based; details: 5 μM
Halo-Akt3(C119S) = Halo-Akt3(C119S) (Homo sapiens, UniProt Q9Y243, C119S); type: cell-based; details: 5 μM, 48 h, then withdrawal
Method in brief: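 HEK293T cells co-expressing the AktAR ratiometric-FRET reporter and Halo-Akt3(C119S) were exposed to test compound (5 μM) or DMSO for 24–48 h. They were then rinsed twice and recovered in drug-free media for 24 h. Akt kinase activity was imaged live by confocal ratiometric FRET with 458 nm argon-laser excitation at set times.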

[4] = test system: Akt3(T305)-phosphorylation; experiment: Halo-Akt3 phospho-T305 levels by western blot and ELISA; type: cell-based; details: saturating doses

Sequence of Halo-Akt3(wt) (Q9Y243 whole entry): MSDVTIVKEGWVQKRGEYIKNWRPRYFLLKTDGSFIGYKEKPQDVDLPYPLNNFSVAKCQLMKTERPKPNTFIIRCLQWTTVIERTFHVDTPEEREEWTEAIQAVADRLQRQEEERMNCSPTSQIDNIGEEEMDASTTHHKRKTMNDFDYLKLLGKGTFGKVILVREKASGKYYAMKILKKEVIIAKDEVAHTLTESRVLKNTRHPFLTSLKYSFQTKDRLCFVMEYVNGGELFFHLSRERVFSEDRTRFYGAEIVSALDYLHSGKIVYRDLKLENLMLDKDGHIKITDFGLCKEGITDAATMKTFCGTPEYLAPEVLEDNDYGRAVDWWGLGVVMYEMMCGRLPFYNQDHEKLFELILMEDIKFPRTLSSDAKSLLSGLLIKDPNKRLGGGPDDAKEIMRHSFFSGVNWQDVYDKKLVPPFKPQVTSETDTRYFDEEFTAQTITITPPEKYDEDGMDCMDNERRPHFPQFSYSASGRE
Sequence of Halo-Akt3(C119S) (Q9Y243 whole entry C119S): as the sequence (Q9Y243 whole entry) above, with C119S counted along it

Fold increase in resistance = EC50(MK-res)/EC50(wt) [3]	blood glucose levels (MDA-MB-468 xenografts; Day 21, 4 days after termination of dosing)	ratiometric-FRET signal (Akt activity) under treatment (Halo-Akt3(wt); 24 h, vs DMSO)	Akt3(wt) activity after 24 h withdrawal in drug-free media (Halo-Akt3(wt); 48 h, then withdrawal)	Akt3(C119S) activity after 24 h withdrawal in drug-free media (Halo-Akt3(C119S))	SMILES	effect on proliferation inhibition by MK-FNE or MK-2206 (MDA-MB-468 cells [1])	higher affinity for Akt1 than Akt3 (Akt1, Akt2, Akt3)	preference of Akt2 over Akt3 for binding (Akt1, Akt2, Akt3)	regrowth after compound withdrawal (MDA-MB-468 cells [2])	tumor-growth suppression overall (MDA-MB-468 xenografts; vs DMSO)	slope (m) of fold change in tumor size vs day, linear regression (MDA-MB-468 xenografts; DMSO 0.0638 ± 0.0032)	Akt3(T305)-phosphorylation [4]
					CCCc1cc(C(=O)N[C@H](Cc2ccc(-c3cccc(OC(F)(F)F)c3)nc2)C(=O)N[C@@H]2CCNC2)sc1C [AZ82]	selectively promoted resistance to MK-FNE, but not MK-2206						
5 fold	elevated relative to MK-FNE-treated mice	suppressed the ratiometric-FRET signal	kinase activity was restored	recovery to normal activity levels	NC1(c2ccc(-c3nc4ccn5c(=O)[nH]nc5c4cc3-c3ccccc3)cc2)CCC1 [MK-2206]		~100 fold	around 10 fold	statistically significant regrowth was observed	14%	0.0547 ± 0.0018	fully suppressed
